Results on eleven molecules are retold here after ChEMBL document CHEMBL1151177, “Antiviral flavonoids from the seeds of Aesculus chinensis” (J Nat Prod, 2004).

One assay concerns Influenza A virus. The experiment in a line: Antiviral activity against influenza virus type A H1N1 in MDCK cells assessed as inhibition of virus-induced cytopathic effect. The format is functional, organism-based. An outline of the steps:
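Two-fold serial dilutions were applied to cell monolayers, starting at the maximal noncytotoxic concentration. An equal volume of virus at 100 TCID50/mL was added, with an untreated infected control. Plates were held at 37 °C, humidified, for 2–5 days. CPE was scored 0–4 and expressed as percent of virus control. IC50 (µg/mL), the concentration halving CPE, was read from graphic plots.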
A general note: Protection from cytopathic effect is a common read-out in antiviral testing.

Assay [1] in a line: Selectivity index, ratio of CC50 for MDCK cells to IC50 for influenza virus type A H1N1. The format is functional. Summed up: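 SI was computed as CC50/IC50. CC50 came from microscopic morphology scoring (0–4) of monolayers after 2–5 days at 37 °C. IC50 came from CPE scoring of cells infected at 100 TCID50/mL and treated with two-fold dilutions for 2–5 days at 37 °C. Both values were read from graphic plots.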

In brackets after ≈: the same amount, converted by molar mass.

A word on the CC50: it is the concentration giving 50% cytotoxicity. As usually defined, the IC50 is the point on the concentration scale where inhibition reaches its midpoint. For the molecule `C[C@@H]1O[C@@H](Oc2c(-c3ccc(O)cc3)oc3cc(O)cc(O)c3c2=O)[C@H](O)[C@H](O)[C@H]1O[C@@H]1O[C@H](CO)[C@@H](O)[C@H](O)[C@H]1O`, in the assay with Influenza A virus, the CC50 was 375 µg/mL (≈ 631 µM) and the IC50 is above 500 µg/mL. For the same molecule, the “Ratio CC50/IC50” value in assay [1] is reported as below 0.8.

For the molecule `C[C@@H]1O[C@@H](OC[C@H]2O[C@@H](Oc3c(-c4ccc(O)c(O[C@@H]5O[C@H](CO)[C@@H](O)[C@H](O)[C@H]5O)c4)oc4cc(O)cc(O)c4c3=O)[C@H](O[C@@H]3OC[C@@H](O)[C@H](O)[C@H]3O)[C@@H](O)[C@@H]2O)[C@H](O)[C@H](O)[C@H]1O` [AESCUFLAVOSIDE], in the assay on Influenza A virus, the CC50 was determined as 108 µg/mL (≈ 119 µM) and the IC50 is above 100 µg/mL. Also, in assay [1], the “Ratio CC50/IC50” value is reported as below 1.1.

Take `NC(=O)c1ncn([C@@H]2O[C@H](CO)[C@@H](O)[C@H]2O)n1` [RIBAVIRIN]: in the assay on Influenza A virus, the CC50 was above 125 µg/mL and the IC50 was 62.5 µg/mL (≈ 256 µM).

Regarding `O=c1c(O[C@@H]2O[C@H](CO)[C@@H](O)[C@H](O)[C@H]2O)c(-c2ccc(O)c(O)c2)oc2cc(O)cc(O)c12` [ISOQUERCETIN], in the assay on Influenza A virus, the CC50 was above 400 µg/mL and the 50% inhibitory concentration (IC50) is above 500 µg/mL.

With `COc1ccc(-c2oc3cc(O)cc(O)c3c(=O)c2O[C@@H]2O[C@H](CO)[C@@H](O)[C@H](O)[C@H]2O[C@@H]2OC[C@@H](O)[C@H](O)[C@H]2O)cc1O[C@@H]1O[C@H](CO)[C@@H](O)[C@H](O)[C@H]1O` [AESCUFLAVOSIDE A], in the assay with Influenza A virus, the CC50 amounted to 322 µg/mL (≈ 417 µM) and the half-inhibitory concentration (IC50) was above 500 µg/mL. For the same molecule, the “Ratio CC50/IC50” value in assay [1] is below 0.6.

For the molecule `O=c1c(O[C@@H]2O[C@H](CO[C@@H]3O[C@H](CO)[C@@H](O)[C@H](O)[C@H]3O)[C@@H](O)[C@H](O)[C@H]2O[C@@H]2OC[C@@H](O)[C@H](O)[C@H]2O)c(-c2ccc(O)cc2)oc2cc(O)cc(O)c12`, in the assay on Influenza A virus, the CC50 turned out to be 107 µg/mL (≈ 144 µM) and the IC50 is above 100 µg/mL. Moreover, the “Ratio CC50/IC50” value in assay [1] is given as below 1.1.

For `O=c1c(O[C@@H]2O[C@H](CO)[C@@H](O)[C@H](O)[C@H]2O[C@@H]2OC[C@@H](O)[C@H](O)[C@H]2O)c(-c2ccc(O)c(O[C@@H]3O[C@H](CO)[C@@H](O)[C@H](O)[C@H]3O)c2)oc2cc(O)cc(O)c12`, in the assay on Influenza A virus, the half-maximal cytotoxic concentration (CC50) was above 322 µg/mL and the IC50 is above 500 µg/mL.

With `O=c1c(O[C@@H]2O[C@H](CO)[C@@H](O)[C@H](O)[C@H]2O)c(-c2ccc(O)cc2)oc2cc(O)cc(O)c12` [ASTRAGALIN], in the assay on Influenza A virus, the CC50 was determined as 392 µg/mL (≈ 875 µM) and the IC50 was 24.5 µg/mL (≈ 54.6 µM). Besides, the “Ratio CC50/IC50” value in assay [1] came to 16.

Turning to `O=c1c(O[C@@H]2O[C@H](CO)[C@H](O)[C@H](O)[C@H]2O)c(-c2ccc(O)cc2)oc2cc(O)cc(O)c12` [TRIFOLIN], in the assay on Influenza A virus, the CC50 was 215 µg/mL (≈ 480 µM) and the IC50 is above 300 µg/mL. For the same molecule, in assay [1], the “Ratio CC50/IC50” value is given as below 0.7.

With `O=c1c(O[C@@H]2O[C@H](CO)[C@@H](O)[C@H](O)[C@H]2O[C@@H]2OC[C@@H](O)[C@H](O)[C@H]2O)c(-c2ccc(O)cc2)oc2cc(O)cc(O)c12`, in the assay with Influenza A virus, the cytotoxic concentration (CC50) came out at 46.9 µg/mL (≈ 80.8 µM) and the IC50 was above 100 µg/mL. The “Ratio CC50/IC50” value in assay [1] is reported as below 0.5.

Regarding `O=c1c(O[C@@H]2O[C@H](CO)[C@@H](O)[C@H](O)[C@H]2O[C@@H]2OC[C@@H](O)[C@H](O)[C@H]2O)c(-c2ccc(O)c(O)c2)oc2cc(O)cc(O)c12`, in the assay on Influenza A virus, the CC50 came out at 198 µg/mL (≈ 331 µM) and the IC50 is above 200 µg/mL. Further, the “Ratio CC50/IC50” value in assay [1] is on record as below 1.
